How the values were obtained:
Format in all cases: functional
[1] = system: HOP-62; assay: Cytotoxicity against human HOP62 cells; details: for CC50: read-out: pLC50 (the source's name) (converted)
Summary of the method: (§1)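 Tested in a 60-cell-line human tumor panel screen; the read-out is growth inhibition, reported as GI50 for each cell line.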

[2] = system: MDA-MB-468; assay: Cytotoxicity against human MDA-MB-468 cells; details: for TGI: read-out: pTGI (converted); summary of the method: as §1
[3] = system: RPMI-8226; assay: Cytotoxicity against human RPMI8226 cells; summary of the method: as §1
[4] = system: PC-3; assay: Cytotoxicity against human PC3 cells; details: for TGI: read-out: pTGI (converted); summary of the method: as §1
[5] = system: SK-MEL-5; assay: Cytotoxicity against human SK-MEL-5 cells; details: for CC50: read-out: pLC50 (the source's name) (converted); for TGI: read-out: pTGI (converted); summary of the method: as §1
[6] = system: SR; assay: Cytotoxicity against human SR cells; details: for CC50: read-out: pLC50 (the source's name) (converted); for TGI: read-out: pTGI (converted)
Summary of the method: (§2)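 Cell line run as part of the 60-cell-line screening panel; growth inhibition was reported as a GI50 for each line.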

[7] = system: COLO 205; assay: Cytotoxicity against human COLO205 cells; details: for CC50: read-out: pLC50 (the source's name) (converted); for TGI: read-out: pTGI (converted); summary of the method: as §1
[8] = Cytotoxicity against human UACC62 cells; details: for GI50: UACC-62; for CC50: UACC-62, read-out: pLC50 (the source's name) (converted); for TGI: UACC-62, read-out: pTGI (converted); summary of the method: as §2
[9] = system: NCI-H522; assay: Cytotoxicity against human NCI-H522 cells; summary of the method: as §1
[10] = system: HOP-92; assay: Cytotoxicity against human HOP92 cells; details: for CC50: read-out: pLC50 (the source's name) (converted); for TGI: read-out: pTGI (converted); summary of the method: as §1
[11] = Cytotoxicity against human Hs578T cells; details: Hs-578T; for TGI: read-out: pTGI (converted); summary of the method: as §1
[12] = system: SW-620; assay: Cytotoxicity against human SW620 cells; details: for CC50: read-out: pLC50 (the source's name) (converted); for TGI: read-out: pTGI (converted); summary of the method: as §2
[13] = system: SNB-19; assay: Cytotoxicity against human SNB19 cells; details: for CC50: read-out: pLC50 (the source's name) (converted); for TGI: read-out: pTGI (converted); summary of the method: as §1
[14] = system: SK-MEL-28; assay: Cytotoxicity against human SK-MEL-28 cells; details: for CC50: read-out: pLC50 (the source's name) (converted); for TGI: read-out: pTGI (converted); summary of the method: as §1
[15] = system: CCRF-CEM; assay: Cytotoxicity against human CCRF-CEM cells; details: for CC50: read-out: pLC50 (the source's name) (converted); for TGI: read-out: pTGI (converted)
[16] = system: NCI-H322M; assay: Cytotoxicity against human NCI-H322M cells; details: for CC50: read-out: pLC50 (the source's name) (converted); for TGI: read-out: pTGI (converted); summary of the method: as §1
[17] = system: Malme-3M; assay: Cytotoxicity against human MALME-3M cells; summary of the method: as §1
[18] = read-out: pLC50 (the source's name) (converted)

With COc1cc(/C=C/c2cc(O)c3cc[nH]c3c2)cc2c1O[C@]1(C)CC[C@@H](O)C(C)(C)[C@H]1C2 the GI50 [1] was 1.91 µM, the CC50 [1] was > 100 µM and the TGI ([1]; read-out: pTGI (converted)) was 8.13 µM. For the same molecule, the GI50 [2] was 2.45 µM, the LC50 [2] was > 100 µM and the TGI [2] was 7.59 µM. The GI50 [3] was 0.316 µM, the CC50 [3, 18] was > 100 µM and the TGI ([3]; read-out: pTGI (converted)) was 2.51 µM. The GI50 [4] was 0.631 µM, the LC50 [4] was > 100 µM and the TGI [4] was 38 µM. The GI50 [5] was 0.195 µM, the CC50 [5] was 1.12 µM and the TGI [5] was 0.457 µM. For the same molecule, the GI50 [6] was 0.302 µM, the CC50 [6] was > 100 µM and the TGI [6] was 9.55 µM. It also gave a GI50 [7] of 1.26 µM, a CC50 [7] of 11.5 µM and a TGI [7] of 3.39 µM. It also gave a GI50 [8] of 2.19 µM, a CC50 [8] of 43.7 µM and a TGI [8] of 7.24 µM. For the same molecule, the GI50 [9] was 1.29 µM, the CC50 [9, 18] was 41.7 µM and the TGI ([9]; read-out: pTGI (converted)) was 8.32 µM. For the same molecule, the GI50 [10] was 1.23 µM, the CC50 [10] was > 100 µM and the TGI [10] was 19.1 µM. For the same molecule, the GI50 [11] was 0.251 µM, the LC50 [11] was > 100 µM and the TGI [11] was 0.871 µM. For the same molecule, the GI50 [12] was 1.26 µM, the CC50 [12] was 8.13 µM and the TGI [12] was 3.16 µM. For the same molecule, the GI50 [13] was 1.32 µM, the CC50 [13] was > 100 µM and the TGI [13] was 18.2 µM. For the same molecule, the GI50 [14] was 1.48 µM, the CC50 [14] was > 100 µM and the TGI [14] was > 100 µM. For the same molecule, the GI50 [15] was 0.525 µM, the CC50 [15] was > 100 µM and the TGI [15] was 36.3 µM. For the same molecule, the GI50 [16] was 3.47 µM, the CC50 [16] was > 100 µM and the TGI [16] was 25.1 µM. It also gave a GI50 [17] of 1.74 µM, a CC50 [17, 18] of 52.5 µM and a TGI ([17]; read-out: pTGI (converted)) of 10.7 µM.

Molecule COc1cc(/C=C/c2cc(O)c3c(CC=C(C)C)c[nH]c3c2)cc2c1O[C@]1(C)CC[C@@H](O)C(C)(C)[C@H]1C2 has a GI50 [1] of 0.234 µM, a CC50 [1] of 50.1 µM and a GI50 [2] of 0.513 µM. The LC50 [2] was 46.8 µM, the TGI [2] was 9.33 µM and the GI50 [4] was 0.229 µM. For the same molecule, the LC50 [4] was 50.1 µM, the TGI [4] was 50.1 µM and the GI50 [5] was 0.158 µM. The CC50 [5] was 1.82 µM, the TGI [5] was 0.575 µM and the GI50 [6] was 0.295 µM. The CC50 [6] was 50.1 µM, the TGI [6] was 50.1 µM and the GI50 [7] was 0.302 µM. The CC50 [7] was 6.46 µM, the TGI [7] was 1.35 µM and the GI50 [8] was 0.138 µM. For the same molecule, the CC50 [8] was 3.63 µM, the TGI [8] was 0.407 µM and the GI50 [10] was 0.589 µM. For the same molecule, the CC50 [10] was 50.1 µM, the TGI [10] was 50.1 µM and the GI50 [11] was 0.0708 µM. The LC50 [11] was 50.1 µM, the TGI [11] was 1 µM and the GI50 [12] was 0.447 µM. The CC50 [12] was 10.7 µM, the TGI [12] was 1.74 µM and the GI50 [13] was 0.708 µM. It also gave a CC50 [13] of 50.1 µM, a TGI [13] of 50.1 µM and a GI50 [14] of 0.55 µM. It also gave a CC50 [14] of 50.1 µM, a TGI [14] of 1.91 µM and a GI50 [15] of 0.148 µM. For the same molecule, the CC50 [15] was 50.1 µM, the TGI [15] was 50.1 µM and the GI50 [16] was 10.5 µM. The CC50 [16] was 50.1 µM and the TGI [16] was 50.1 µM.
